Results from ChEMBL document CHEMBL3576870, “Monanchosterols A and B, bioactive bicyclo[4.3.1]steroids from a Korean sponge Monanchora sp” (J Nat Prod, 2015).
Calls of active or inactive are those of the source. The rule behind the calls is not given here.

How the values were obtained:
RAW264.7 [1] = assay: Cytotoxicity against mouse RAW264.7 cells; type: cell-based; conditions: for Activity: mouse, raw264.7
RAW264.7 [2] = assay: Antiinflammatory activity in mouse RAW264.7 cells assessed as inhibition of LPS-stimulated IL-6 mRNA expression at 10 uM after 24 hrs by RT-qPCR analysis relative to control; type: functional; conditions: RAW264.7, 24 h
Summary of the method: (§1)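 RAW 264.7 cells grown in DMEM with 10% heat-inactivated FBS and 1% penicillin-streptomycin at 37 °C, 5% CO2. Plated at 3 × 10^5 cells/mL in six-well plates, left 24 h. Then given 0.1 μg/mL LPS with or without test compound (0.1–100 μM) for 24 h. mRNA quantified by RT-qPCR after RNA extraction, normalized to 18s mRNA and expressed as ratio to DMSO. SB203580 (10 μM) served as reference. Mean ± SD of three independent experiments.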

RAW264.7 [3] = assay: Antiinflammatory activity in mouse RAW264.7 cells assessed as inhibition of LPS-stimulated COX-2 mRNA expression at 0.1 to 100 uM after 24 hrs by RT-qPCR analysis; type: functional, cell-based; summary of the method: as §1
RAW264.7 [4] = assay: Antiinflammatory activity in mouse RAW264.7 cells assessed as inhibition of LPS-stimulated IL-6 mRNA expression after 24 hrs by RT-qPCR analysis; type: functional, cell-based; conditions: for IC50: RAW264.7, 24 h; summary of the method: as §1
RAW264.7 [5] = assay: Antiinflammatory activity in mouse RAW264.7 cells assessed as inhibition of LPS-stimulated TNF-alpha mRNA expression at 0.1 to 100 uM after 24 hrs by RT-qPCR analysis; type: functional, cell-based; summary of the method: as §1

Row | SMILES | IC50 (RAW264.7 [1]; Mus musculus, RAW264.7) | inhibition at 10 µM (RAW264.7 [2]) | Activity (RAW264.7 [1]) | inhibition (RAW264.7 [3]) | inhibition (RAW264.7 [4]) | IC50 (RAW264.7 [4]) | inhibition (RAW264.7 [5])
1 | CC(C)=CCC[C@@H](C)[C@H]1CC[C@H]2C3=C[C@@H](O)[C@H]4C(=O)[C@](C)(CC[C@@H]4O)[C@H]3CC[C@]12C | 65 µM | – | – | – | – | – | –
2 | C[S+]([O-])c1ccc(-c2nc(-c3ccc(F)cc3)c(-c3ccncc3)[nH]2)cc1 (centres undefined) [SB-203580] | – | 53% | – | – | – | – | –
3 | C=C(CC[C@@H](C)[C@H]1[C@H](O)C[C@H]2[C@@H]3CC=C4C[C@@H](O)CC[C@]4(C)[C@H]3CC[C@]12C)C(C)C | – | 67% | Non-toxic | inactive | Dose-dependent effect | 5.2 µM | inactive
4 | CC(=O)O[C@H]1CC[C@@]2(C)C(=O)[C@@H]1[C@H](O)C=C1[C@@H]3CC[C@H]([C@H](C)CCC=C(C)C)[C@@]3(C)CC[C@@H]12 | – | 69% | Non-toxic | inactive | Dose-dependent effect | 5 µM | inactive
